ChEMBL document CHEMBL1914430, “Synthesis of some new 1,3,5-trisubstituted pyrazolines bearing benzene sulfonamide as anticancer and anti-inflammatory agents” (Bioorg Med Chem Lett, 2011)

Tests used:
Type in all cases: functional
LOX IMVI = test: Anticancer activity against human LOXIMVI cells after 48 hrs; details: for CC50: read-out: LC50 (the source's name)
Outline: (§1)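 NCI Drug Evaluation Branch 60-cell-line screen across leukemia, melanoma, lung, colon, CNS, ovarian, renal, prostate and breast panels. The incubation period is 48 h. Parameters are derived from dose–response data: GI50 is the concentration giving 50% decrease in net growth, TGI is total growth inhibition, and LC50 is net 50% loss of initial cells. Values beyond the tested range are reported as greater or less than the maximum or minimum concentration.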

SN12C = test: Anticancer activity against human SN12C cells after 48 hrs
Outline: (§2)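 NCI 60-line panel protocol with a 48 h incubation. Per line: GI50 = concentration giving 50% decrease in net cell growth; TGI = total growth inhibition; LC50 = net 50% loss of initial cells. When the level was not reached or was exceeded, the value is given as greater or less than the highest or lowest concentration tested.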

ACHN = test: Anticancer activity against human ACHN cells after 48 hrs; details: for CC50: read-out: LC50 (the source's name); outline: as §1
NCI-H522 = test: Anticancer activity against human NCI-H522 cells after 48 hrs; details: NCI-H522, 48 h; outline: as §2
MDA-MB-468 = test: Anticancer activity against human MDA-MB-468 cells after 48 hrs; details: MDA-MB-468, 48 h; for CC50: read-out: LC50 (the source's name); outline: as §1
NCI-H23 = test: Anticancer activity against human NCI-H23 cells after 48 hrs; details: NCI-H23, 48 h; outline: as §2
SW-620 = test: Anticancer activity against human SW620 cells after 48 hrs; details: SW-620, 48 h; outline: as §2
SNB-75 = test: Anticancer activity against human SNB75 cells after 48 hrs; details: SNB-75, 48 h; for CC50: read-out: LC50 (the source's name); outline: as §2
TK-10 = test: Anticancer activity against human TK10 cells after 48 hrs; details: TK-10, 48 h
Outline: (§3)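 NCI ~60 human tumour cell line panel with a 48 h incubation. GI50 is the concentration giving a 50% fall in net growth, TGI gives total growth inhibition, and LC50 gives a net 50% loss of initial cells. An effect not reached or exceeded is reported as greater or less than the highest or lowest concentration tested.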

HOP-62 = test: Anticancer activity against human HOP62 cells after 48 hrs; details: HOP-62, 48 h; outline: as §1
A498 = test: Anticancer activity against human A498 cells after 48 hrs; details: A498, 48 h; for CC50: read-out: LC50 (the source's name); outline: as §1
BT-549 = test: Anticancer activity against human BT549 cells after 48 hrs; details: BT-549, 48 h; for CC50: read-out: LC50 (the source's name); outline: as §1
NCI/ADR-RES = test: Anticancer activity against human NCI/ADR-RES cells after 48 hrs; details: for CC50: read-out: LC50 (the source's name); outline: as §2
SF-268 = test: Anticancer activity against human SF268 cells after 48 hrs; details: SF-268, 48 h; outline: as §2
M14 = test: Anticancer activity against human M14 cells after 48 hrs; details: M14, 48 h; for CC50: read-out: LC50 (the source's name); outline: as §1
SK-OV-3 = test: Anticancer activity against human SKOV3 cells after 48 hrs; details: SK-OV-3, 48 h; for CC50: read-out: LC50 (the source's name); outline: as §2
HCT-15 = test: Anticancer activity against human HCT15 cells after 48 hrs; details: HCT-15, 48 h; for CC50: read-out: LC50 (the source's name); outline: as §1
MDA-MB-231 = test: Anticancer activity against human MDA-MB-231 cells after 48 hrs; details: MDA-MB-231, 48 h; for CC50: read-out: LC50 (the source's name); outline: as §1
SR = test: Anticancer activity against human SR cells after 48 hrs; outline: as §2
IGROV-1 = test: Anticancer activity against human IGROV1 cells after 48 hrs; details: IGROV-1, 48 h; outline: as §1
U-251 = test: Anticancer activity against human U251 cells after 48 hrs; details: U-251, 48 h; for CC50: read-out: LC50 (the source's name); outline: as §3
SNB-19 = test: Anticancer activity against human SNB19 cells after 48 hrs; details: SNB-19, 48 h; for CC50: read-out: LC50 (the source's name); outline: as §2
EKVX = test: Anticancer activity against human EKVX cells after 48 hrs; details: for CC50: read-out: LC50 (the source's name); outline: as §1
786-0 = test: Anticancer activity against human 786-0 cells after 48 hrs; details: 786-0, 48 h; for CC50: read-out: LC50 (the source's name); outline: as §1
SK-MEL-5 = test: Anticancer activity against human SK-MEL-5 cells after 48 hrs; details: SK-MEL-5, 48 h; outline: as §2
UACC-62 = test: Anticancer activity against human UACC62 cells after 48 hrs; details: UACC-62, 48 h; outline: as §3
NCI-H460 = test: Anticancer activity against human NCI-H460 cells after 48 hrs; details: NCI-H460, 48 h; outline: as §2
COLO 205 = test: Anticancer activity against human COLO205 cells after 48 hrs; details: COLO 205, 48 h; outline: as §1
UACC-257 = test: Anticancer activity against human UACC257 cells after 48 hrs; details: UACC-257, 48 h; outline: as §3
K562 = test: Anticancer activity against human K562 cells after 48 hrs; details: K562, 48 h; outline: as §1
[1] = Anticancer activity against human Hs 578T cells after 48 hrs; details: for CC50: read-out: LC50 (the source's name); outline: as §1
OVCAR-4 = test: Anticancer activity against human OVCAR4 cells after 48 hrs; details: OVCAR-4, 48 h; outline: as §2

## Cc1cc(O)c(C2=NN(c3ccc(S(N)(=O)=O)cc3)C(c3ccccc3Cl)C2)cc1Cl (configuration not stated)
LOX IMVI
  GI50: 1.78 µM
  TGI: 3.21 µM
  CC50: 5.8 µM
SN12C
  GI50: 2.55 µM
  LC50: 29.4 µM
  TGI: 6.32 µM
ACHN
  GI50: 3.34 µM
  TGI: 11 µM
  CC50: 34.3 µM
NCI-H522
  GI50: 1.89 µM
  LC50 (concentration killing 50% of initial cells): 8.33 µM
  TGI: 3.97 µM
MDA-MB-468
  GI50: 2.22 µM
  TGI: 4.74 µM
  CC50: > 100 µM
NCI-H23
  GI50: 1.79 µM
  LC50 (concentration killing 50% of initial cells): 7.13 µM
  TGI: 3.58 µM
SW-620
  GI50: 1.97 µM
  TGI: 4.1 µM
SNB-75
  GI50: 2.23 µM
  TGI: 8.83 µM
  CC50: 63.6 µM
TK-10
  GI50: 2.64 µM
  LC50: 33.9 µM
  TGI: 5.86 µM
HOP-62
  GI50: 2.03 µM
  LC50 (concentration for 50% net loss of initial cells): 8.53 µM
  TGI: 4.16 µM
A498
  GI50: 5.01 µM
  TGI: 20.5 µM
  CC50: 61.4 µM
BT-549
  GI50: 2.16 µM
  TGI: 4.74 µM
  CC50: 18.3 µM
NCI/ADR-RES
  GI50: 2.7 µM
  TGI: 6.85 µM
  CC50: 38.8 µM
SF-268
  GI50: 1.92 µM
  TGI: 3.72 µM
M14
  GI50: 1.85 µM
  TGI: 3.43 µM
  CC50: 6.39 µM
SK-OV-3
  GI50: 3.63 µM
  TGI: 10.4 µM
  CC50: 32.3 µM
HCT-15
  GI50: 3.69 µM
  TGI: 16.6 µM
  CC50: > 100 µM
MDA-MB-231
  GI50: 2.14 µM
  TGI: 4.52 µM
  CC50: 9.52 µM
SR
  GI50: 2.97 µM
  LC50 (concentration killing 50% of initial cells): > 100 µM
IGROV-1
  GI50: 2.58 µM
  LC50 (net 50% loss of initial cells): 47.2 µM
  TGI: 14 µM
U-251
  GI50: 2.25 µM
  TGI: 5.02 µM
  CC50: 36.9 µM
SNB-19
  GI50: 3.54 µM
  TGI: 16.3 µM
  CC50: 92.3 µM
EKVX
  GI50: 1.95 µM
  TGI: 4.6 µM
  CC50: > 100 µM
786-0
  GI50: 2.25 µM
  TGI: 4.52 µM
  CC50: 9.1 µM
SK-MEL-5
  GI50: 3.85 µM
  LC50: 36 µM
  TGI: 12.3 µM
UACC-62
  GI50: 3.71 µM
  LC50: 43.4 µM
  TGI: 14.4 µM
NCI-H460
  GI50: 2.16 µM
  LC50 (50% lethal concentration): 8.21 µM
  TGI: 4.21 µM
COLO 205
  GI50: 1.81 µM
  LC50 (concentration giving net 50% loss of initial cells): 6.03 µM
  TGI: 3.31 µM
UACC-257
  GI50: 11.8 µM
  LC50: > 100 µM
  TGI: 79.6 µM
K562
  GI50: 3.26 µM
  LC50 (concentration killing 50% of initial cells): > 100 µM
[1]
  GI50: 3.28 µM
  CC50: > 100 µM
OVCAR-4
  GI50: 2.73 µM
  LC50: 40 µM
  TGI: 8.48 µM

## Cc1cc(O)c(C2=NN(c3ccc(S(N)(=O)=O)cc3)C(c3ccccc3O)C2)cc1Cl (configuration not stated)
LOX IMVI
  GI50: 1.73 µM
  TGI: 3.19 µM
  CC50: 5.87 µM
SN12C
  GI50: 4.08 µM
  LC50: 43.1 µM
  TGI: 15.3 µM
ACHN
  GI50: 3.13 µM
  TGI: 11.2 µM
  CC50: 33.4 µM
NCI-H522
  GI50: 2.15 µM
  LC50 (concentration killing 50% of initial cells): 28 µM
  TGI: 6.28 µM
MDA-MB-468
  GI50: 2.58 µM
  TGI: 7.92 µM
  CC50: 37.6 µM
NCI-H23
  GI50: 2.09 µM
  LC50 (concentration killing 50% of initial cells): 16 µM
  TGI: 5.03 µM
SW-620
  GI50: 1.76 µM
  TGI: 3.59 µM
SW-620; read-out: LC50 (the source's name)
  CC50: 7.35 µM
SNB-75
  GI50: 1.79 µM
  TGI: 13.6 µM
  CC50: 37.1 µM
TK-10
  GI50: 3.3 µM
  LC50: 27.2 µM
  TGI: 6.85 µM
HOP-62
  GI50: 1.93 µM
  LC50 (concentration for 50% net loss of initial cells): 11.7 µM
  TGI: 4.5 µM
A498
  GI50: 2.79 µM
  TGI: 14.5 µM
  CC50: 46.9 µM
BT-549
  GI50: 2.47 µM
  TGI: 8.18 µM
  CC50: 58.7 µM
NCI/ADR-RES
  GI50: 3.61 µM
  TGI: 14.1 µM
  CC50: 54.1 µM
SF-268
  GI50: 2.64 µM
  LC50 (concentration killing 50% of initial cells): 51.9 µM
  TGI: 8.06 µM
M14
  GI50: 1.76 µM
  TGI: 3.4 µM
  CC50: 6.56 µM
SK-OV-3
  GI50: 4.41 µM
  TGI: 14.9 µM
  CC50: 38.6 µM
HCT-15
  GI50: 3.64 µM
  TGI: 13.4 µM
  CC50: 44.7 µM
MDA-MB-231
  GI50: 2.3 µM
  TGI: 6.69 µM
  CC50: 29.5 µM
SR
  GI50: 2.22 µM
  LC50 (concentration killing 50% of initial cells): > 100 µM
  TGI: 26.7 µM
IGROV-1
  GI50: 1.63 µM
  LC50 (net 50% loss of initial cells): 37.4 µM
  TGI: 11.2 µM
U-251
  GI50: 2.78 µM
  TGI: 7.76 µM
  CC50: 26.9 µM
SNB-19
  GI50: 4.33 µM
  TGI: 15.2 µM
  CC50: 39.8 µM
EKVX
  GI50: 1.99 µM
  TGI: 7.16 µM
  CC50: 39.7 µM
786-0
  GI50: 2.23 µM
  TGI: 4.21 µM
  CC50: 7.94 µM
SK-MEL-5
  GI50: 5.69 µM
  LC50: 42.7 µM
  TGI: 18.2 µM
UACC-62
  GI50: 3.54 µM
  LC50: 40.8 µM
  TGI: 15.5 µM
NCI-H460
  GI50: 2.06 µM
  LC50 (50% lethal concentration): 9.4 µM
  TGI: 4.48 µM
COLO 205
  GI50: 1.95 µM
  LC50 (concentration giving net 50% loss of initial cells): 6.43 µM
  TGI: 3.54 µM
UACC-257
  GI50: 6.92 µM
  LC50: 59 µM
  TGI: 22.1 µM
K562
  GI50: 2.56 µM
  LC50 (concentration killing 50% of initial cells): > 100 µM
  TGI: 14.6 µM
[1]
  GI50: 4.64 µM
  TGI: 22.5 µM
  CC50: > 100 µM
OVCAR-4
  GI50: 3.9 µM
  LC50: 51.8 µM
  TGI: 16 µM
